# Measurements published in ChEMBL document CHEMBL3352386, “Development of chiral praziquantel analogues as potential drug candidates with activity to juvenile Schistosoma japonicum” (2014).
# Tests used:
# Schistosoma japonicum [1] = assay: Antischistosomal activity against juvenile Schistosoma japonicum assessed as vitality reduction at 50 uM after 24 hrs (reference value: 0%); format: functional
# Schistosoma japonicum [2] = assay: Antischistosomal activity against adult Schistosoma japonicum assessed as vitality reduction at 100 uM after 48 hrs (reference value: 0%); format: functional
# Schistosoma japonicum [3] = assay: Antischistosomal activity against adult Schistosoma japonicum assessed as vitality reduction at 100 uM after 24 hrs (reference value: 0%); format: functional
# Schistosoma japonicum [4] = assay: Antischistosomal activity against juvenile Schistosoma japonicum assessed as vitality reduction at 50 uM after 48 hrs (reference value: 0%); format: functional
# Schistosoma japonicum [5] = assay: Antischistosomal activity against juvenile Schistosoma japonicum assessed as vitality reduction at 50 uM after 72 hrs (reference value: 0%); format: functional
# Schistosoma japonicum [6] = assay: Antischistosomal activity against adult Schistosoma japonicum assessed as vitality reduction at 50 uM after 48 hrs (reference value: 0%); format: functional
# Schistosoma japonicum [7] = assay: Antischistosomal activity against adult Schistosoma japonicum assessed as worm survival at 100 uM after 24 hrs (reference value: 100%); format: functional
# How it was run: (§1)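 Five adult male S. japonicum worms recovered 6 weeks post-infection from female ICR Kunming mice, in duplicate dishes of bicarbonate-buffered DMEM with 20% newborn calf serum, penicillin, streptomycin and amphotericin B. Compound diluted from DMSO stock; DMSO control. Kept at 37 °C, 5% CO2, observed daily by stereomicroscope. Survival% = surviving/total worms × 100.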
# Schistosoma japonicum [8] = assay: Antischistosomal activity against adult Schistosoma japonicum assessed as worm survival at 50 uM after 48 hrs (reference value: 100%); format: functional; how it was run: as §1
# Schistosoma japonicum [9] = assay: Antischistosomal activity against adult Schistosoma japonicum assessed as vitality reduction at 50 uM after 72 hrs (reference value: 0%); format: functional
# Schistosoma japonicum [10] = assay: Antischistosomal activity against adult Schistosoma japonicum assessed as worm survival at 100 uM after 48 hrs (reference value: 100%); format: functional; how it was run: as §1
# Schistosoma japonicum [11] = assay: Antischistosomal activity against juvenile Schistosoma japonicum assessed as worm survival at 50 uM after 72 hrs (reference value: 100%); format: functional
# How it was run: (§2)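 Nine juvenile S. japonicum worms recovered 17 days post-infection from female ICR Kunming mice, in duplicate dishes of bicarbonate-buffered DMEM with 20% newborn calf serum plus penicillin, streptomycin and amphotericin B. Compound diluted from DMSO stock. Held at 37 °C, 5% CO2, with daily stereomicroscope scoring. Survival% = surviving/total worms × 100.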
# Schistosoma japonicum [12] = assay: Antischistosomal activity against juvenile Schistosoma japonicum infected in ICR Kunming mouse assessed as worm reduction at 200 mg/kg, po for 5 days beginning on day 14 after infection (reference value: 0%)
# Schistosoma japonicum [13] = assay: Antischistosomal activity against adult Schistosoma japonicum assessed as worm survival at 50 uM after 72 hrs (reference value: 100%); format: functional; how it was run: as §1
# Schistosoma japonicum [14] = assay: Antischistosomal activity against juvenile Schistosoma japonicum assessed as worm survival at 50 uM after 48 hrs (reference value: 100%); format: functional; how it was run: as §2
# Schistosoma japonicum [15] = assay: Antischistosomal activity against adult Schistosoma japonicum assessed as worm survival at 50 uM after 24 hrs (reference value: 100%); format: functional; how it was run: as §1
# Schistosoma japonicum [16] = assay: Antischistosomal activity against adult Schistosoma japonicum assessed as worm survival at 100 uM after 72 hrs (reference value: 100%); format: functional; how it was run: as §1
# Schistosoma japonicum [17] = assay: Antischistosomal activity against adult Schistosoma japonicum assessed as vitality reduction at 50 uM after 24 hrs (reference value: 0%); format: functional
# Schistosoma japonicum [18] = assay: Antischistosomal activity against juvenile Schistosoma japonicum assessed as worm survival at 50 uM after 24 hrs (reference value: 100%); format: functional; how it was run: as §2
# Schistosoma japonicum [19] = assay: Antischistosomal activity against adult Schistosoma japonicum assessed as vitality reduction at 100 uM after 72 hrs (reference value: 0%); format: functional
# Schistosoma japonicum [20] = assay: Antischistosomal activity against adult Schistosoma japonicum assessed as worm survival at 80 uM after 48 hrs (reference value: 100%); format: functional; how it was run: as §1
# Schistosoma japonicum [21] = assay: Antischistosomal activity against adult Schistosoma japonicum assessed as vitality reduction at 80 uM after 72 hrs (reference value: 0%); format: functional
# Schistosoma japonicum [22] = assay: Antischistosomal activity against adult Schistosoma japonicum assessed as worm survival at 80 uM after 24 hrs (reference value: 100%); format: functional; how it was run: as §1
# Schistosoma japonicum [23] = assay: Antischistosomal activity against adult Schistosoma japonicum assessed as vitality reduction at 80 uM after 24 hrs (reference value: 0%); format: functional
# Schistosoma japonicum [24] = assay: Antischistosomal activity against adult Schistosoma japonicum assessed as worm survival at 80 uM after 72 hrs (reference value: 100%); format: functional; how it was run: as §1
# Schistosoma japonicum [25] = assay: Antischistosomal activity against adult Schistosoma japonicum assessed as vitality reduction at 80 uM after 48 hrs (reference value: 0%); format: functional
Compound,inhibition at 50 µM (Schistosoma japonicum [1]) [%],inhibition at 100 µM (Schistosoma japonicum [2]) [%],inhibition at 100 µM (Schistosoma japonicum [3]) [%],inhibition at 50 µM (Schistosoma japonicum [4]) [%],inhibition at 50 µM (Schistosoma japonicum [5]) [%],inhibition at 50 µM (Schistosoma japonicum [6]) [%],survival at 100 µM (Schistosoma japonicum [7]) [%],survival at 50 µM (Schistosoma japonicum [8]) [%],inhibition at 50 µM (Schistosoma japonicum [9]) [%],survival at 100 µM (Schistosoma japonicum [10]) [%],survival at 50 µM (Schistosoma japonicum [11]) [%],inhibition in vivo at 200 mg/kg (Schistosoma japonicum [12]) [%],survival at 50 µM (Schistosoma japonicum [13]) [%],survival at 50 µM (Schistosoma japonicum [14]) [%],survival at 50 µM (Schistosoma japonicum [15]) [%],survival at 100 µM (Schistosoma japonicum [16]) [%],inhibition at 50 µM (Schistosoma japonicum [17]) [%],survival at 50 µM (Schistosoma japonicum [18]) [%],inhibition at 100 µM (Schistosoma japonicum [19]) [%],survival at 80 µM (Schistosoma japonicum [20]) [%],other results
O=C1CCC(C(=O)N2CC(=O)N3CCc4ccccc4[C@@H]3C2)C1 (stereo not given in full),38.3,11.1,13.3,38.3,50.6,0,100,100,6.7,100,88.3,44.1,100,100,100,100,15.5,100,11.1,,
O=C1CC(C(=O)N2CC(=O)N3CCc4ccccc4[C@@H]3C2)C1,32.1,22,24.5,37,38.3,15.5,100,100,15.3,100,100,41,100,100,100,100,17.8,100,22.7,,
O=C1CC(C(=O)N2CC(=O)N3CCc4ccccc4[C@H]3C2)C1,30.9,8.7,6.7,30.9,34.6,0,100,100,0,100,88.3,19,100,88.3,100,100,4.5,88.3,8.9,,
O=C1CCC(C(=O)N2CC(=O)N3CCc4ccccc4[C@H]3C2)C1 (stereo not given in full),45.7,15.5,16,45.7,53.1,0,100,100,0,100,85,24.6,100,100,100,100,4.5,100,15.3,,
O=C1CCC(C(=O)N2CC(=O)N3CCc4ccccc4[C@@H]3C2)CC1,60.5,82.2,86.7,64.2,66.7,60,40,80,55.5,60,44.1,60,100,48.3,60,60,73.3,51.6,77.8,100,inhibition at 80 µM (Schistosoma japonicum [21]): 60%; survival at 80 µM (Schistosoma japonicum [22]): 60%; inhibition at 80 µM (Schistosoma japonicum [23]): 82%; survival at 80 µM (Schistosoma japonicum [24]): 100%; inhibition at 80 µM (Schistosoma japonicum [25]): 69.3%
O=C1CCC(C(=O)N2CC(=O)N3CCc4ccccc4[C@H]3C2)CC1,29.6,15.3,8.7,29.6,29.6,0,100,100,0,100,88.3,18,100,88.3,100,100,0,88.3,15.5,,
O=C1CCC(C(=O)N2CC(=O)N3CCc4ccccc4C3C2)CC1 (racemic),35.8,60,46.7,34.6,34.6,64.5,100,100,66.7,100,69.2,27.7,100,69.2,100,100,40,69.2,55.3,100,inhibition at 80 µM (Schistosoma japonicum [21]): 66.7%; survival at 80 µM (Schistosoma japonicum [22]): 100%; inhibition at 80 µM (Schistosoma japonicum [23]): 48.9%; survival at 80 µM (Schistosoma japonicum [24]): 100%; inhibition at 80 µM (Schistosoma japonicum [25]): 64.5%
O=C1CC(C(=O)N2CC(=O)N3CCc4ccccc4C3C2)C1 (racemic),35.8,10,6.7,35.8,37,0,100,100,0,100,82.5,7.7,100,82.5,100,100,13.3,82.5,10,,
O=C1CCC(C(=O)N2CC(=O)N3CCc4ccccc4C3C2)C1 (racemic),55.6,13.3,17.8,55.6,54.3,0,100,100,0,100,54.2,37.4,100,54.2,100,100,0,54.2,8.7,100,inhibition at 80 µM (Schistosoma japonicum [21]): 0%; survival at 80 µM (Schistosoma japonicum [22]): 100%; inhibition at 80 µM (Schistosoma japonicum [23]): 23.3%; survival at 80 µM (Schistosoma japonicum [24]): 100%; inhibition at 80 µM (Schistosoma japonicum [25]): 13.3%
O=C(C1CCCCC1)N1CC(=O)N2CCc3ccccc3C2C1 (stereo not given) [PRAZIQUANTEL],,,,,,,,,,,,19.9,,,,,,,,,
